We go through 6 molecules from ChEMBL document CHEMBL4665692, “Synthesis and Antimicrobial Activity of Burkholderia-Related 4-Hydroxy-3-methyl-2-alkenylquinolines (HMAQs) and Their N-Oxide Counterparts” (2020).

Values after ≈ are worked out from the molar mass of the structure shown. Active and inactive are the calls of the source. The calls are words filed in the database; no cut-off is given here.

One assay relates to Cryptococcus neoformans. Kind of assay: Antifungal activity against Cryptococcus neoformans after 48 hrs by CLSI protocol based broth microdilution assay. It is filed as functional.
For assay [1], the system named is Actinobacillus pleuropneumoniae. Kind of assay: Antibacterial activity against Actinobacillus pleuropneumoniae after 48 hrs by CLSI protocol based broth microdilution assay. It is filed as functional. The essentials:
(§1)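 Strains (B. subtilis PY79, P. peoriae LMG1611, S. aureus Newman, S. agalactiae ATCC27956, E. coli ATCC25922, P. aeruginosa PA14, P. fluorescens LMG1794, X. campestris Xg, A. pleuropneumoniae) were grown overnight in TSB at 30 °C with shaking, then suspended in Mueller-Hinton broth, final OD600 0.01. Twofold-series compound, 100 to 0.78 μM, from 20 mM DMSO stock. Incubated 48 h, 30 °C, 250 rpm; OD600 read; MIC.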

A further assay deals with Pseudomonas aeruginosa. Kind of assay: Antibacterial activity against Pseudomonas aeruginosa after 48 hrs by CLSI protocol based broth microdilution assay. Type of assay: functional. The essentials: as §1
Assay [2] relates to hmqA (Burkholderia ambifaria). Kind of assay: Inhibition of beta-galactosidase hmqA mutant (Burkholderia ambifaria) by lacZ reporter gene assay.
Another assay has as its system Pseudomonas fluorescens. Kind of assay: Antibacterial activity against Pseudomonas fluorescens after 48 hrs by CLSI protocol based broth microdilution assay. Type of assay: functional. Put shortly: as §1
A further assay relates to Xanthomonas campestris. Kind of assay: Antibacterial activity against Xanthomonas campestris after 48 hrs by CLSI protocol based broth microdilution assay. It is filed as functional. Put shortly:
as §1

A further assay has as its system Streptococcus agalactiae. As to the kind of experiment: Antibacterial activity against Streptococcus agalactiae after 48 hrs by CLSI protocol based broth microdilution assay. Type of assay: functional. The essentials: as §1
A further assay deals with Candida albicans. As to the kind of experiment: Antifungal activity against Candida albicans after 48 hrs by CLSI protocol based broth microdilution assay. Type of assay: functional.
In the next assay the test system is Bacillus subtilis. Kind of assay: Antibacterial activity against Bacillus subtilis after 48 hrs by CLSI protocol based broth microdilution assay. Type of assay: functional. Put shortly:
as §1

The next assay relates to Escherichia coli. Kind of assay: Antibacterial activity against Escherichia coli after 48 hrs by CLSI protocol based broth microdilution assay. Type of assay: functional. Put shortly:
as §1

The next assay has as its system Fusarium oxysporum. Kind of assay: Antifungal activity against Fusarium oxysporum after 48 hrs by CLSI protocol based broth microdilution assay. Type of assay: functional. The essentials:
(§2)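 Molds (A. niger, F. oxyporum, F. solani, Mucorales TM29) were grown 4 days at 25 °C on PDA, and spores were harvested in sterile water and counted by hemacytometer. Spores (2 × 10⁴ mL⁻¹) went into L-glutamine RPMI 1640, MOPS-buffered to pH 7.0, with serially diluted compound (top 100 μM). Incubated 2 days at room temperature; OD600 read; MIC.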

Assay [3] can be described thus: Antibacterial activity against Paenibacillus peoriae after 48 hrs by CLSI protocol based broth microdilution assay. It is filed as functional. The essentials:
as §1

Another assay relates to Aspergillus niger. As to the kind of experiment: Antifungal activity against Aspergillus niger after 48 hrs by CLSI protocol based broth microdilution assay. It is filed as functional. Put shortly: as §2
In another assay the test system is Fusarium solani. Kind of assay: Antifungal activity against Fusarium solani after 48 hrs by CLSI protocol based broth microdilution assay. Type of assay: functional. Put shortly:
as §2

Another assay deals with Staphylococcus aureus. Kind of assay: Antibacterial activity against Staphylococcus aureus after 48 hrs by CLSI protocol based broth microdilution assay. It is filed as functional. Put shortly:
as §1

A further assay concerns Mucorales. As to the kind of experiment: Antifungal activity against Mucorales after 48 hrs by CLSI protocol based broth microdilution assay. It is filed as functional. Put shortly: as §2

As to `CCCCC/C=C/Cc1[nH]c2ccccc2c(=O)c1C`, the minimal inhibitory concentration (MIC) in the assay with Cryptococcus neoformans was found to be 1.56 µM (≈ 0.42 µg/mL); in [1], 1.56 µM (≈ 0.42 µg/mL); with Pseudomonas aeruginosa it was 50 µM (≈ 13.5 µg/mL); in the assay on Pseudomonas fluorescens, 25 µM (≈ 6.73 µg/mL); against Xanthomonas campestris, 100 µM (≈ 26.9 µg/mL); against Streptococcus agalactiae, 1.56 µM (≈ 0.42 µg/mL). Also, the minimal inhibitory concentration (MIC) is > 100 µM in the assay on Candida albicans; 1.56 µM (≈ 0.42 µg/mL) in the assay with Bacillus subtilis; 100 µM (≈ 26.9 µg/mL) with Escherichia coli; > 100 µM with Fusarium oxysporum; 12.5 µM (≈ 3.37 µg/mL) in assay [3]; > 100 µM in the assay with Aspergillus niger. The minimal inhibitory concentration (MIC) was > 100 µM with Fusarium solani, 1.56 µM (≈ 0.42 µg/mL) in the assay on Staphylococcus aureus and 12.5 µM (≈ 3.37 µg/mL) against Mucorales. Further, the result in [2] was Active.

Consider `CCCCCC/C=C/Cc1c(C)c(=O)c2ccccc2n1O`, for which the MIC with Cryptococcus neoformans stood at 6.25 µM (≈ 1.87 µg/mL); in assay [1] it was 1.56 µM (≈ 0.467 µg/mL); against Pseudomonas aeruginosa, 12.5 µM (≈ 3.74 µg/mL); against Pseudomonas fluorescens it was 25 µM (≈ 7.49 µg/mL); in the assay with Xanthomonas campestris, 12.5 µM (≈ 3.74 µg/mL); with Streptococcus agalactiae, 1.56 µM (≈ 0.467 µg/mL). Besides, the MIC against Candida albicans is > 100 µM; in the assay on Bacillus subtilis it was 3.13 µM (≈ 0.937 µg/mL); in the assay with Escherichia coli, 6.25 µM (≈ 1.87 µg/mL); against Fusarium oxysporum, > 100 µM; in assay [3], 1.56 µM (≈ 0.467 µg/mL); in the assay on Aspergillus niger, > 100 µM. Besides, the MIC is > 100 µM with Fusarium solani, 1.56 µM (≈ 0.467 µg/mL) in the assay on Staphylococcus aureus and > 100 µM against Mucorales.

In the case of `CCCC/C=C/Cc1c(C)c(=O)c2ccccc2n1O`, the MIC against Cryptococcus neoformans amounted to 50 µM (≈ 13.6 µg/mL); in assay [1] it was 1.56 µM (≈ 0.423 µg/mL); in the assay on Pseudomonas aeruginosa, 50 µM (≈ 13.6 µg/mL); with Pseudomonas fluorescens, 50 µM (≈ 13.6 µg/mL); in the assay on Xanthomonas campestris, 6.25 µM (≈ 1.7 µg/mL); in the assay with Streptococcus agalactiae, 1.56 µM (≈ 0.423 µg/mL). For the same molecule, the MIC is > 100 µM against Candida albicans; 1.56 µM (≈ 0.423 µg/mL) against Bacillus subtilis; 25 µM (≈ 6.78 µg/mL) in the assay with Escherichia coli; > 100 µM in the assay on Fusarium oxysporum; 1.56 µM (≈ 0.423 µg/mL) in assay [3]; > 100 µM in the assay with Aspergillus niger. The figures for the MIC in the assay with Fusarium solani, against Staphylococcus aureus and in the assay with Mucorales were > 100 µM, 1.56 µM (≈ 0.423 µg/mL) and > 100 µM, respectively.

Take `CCCC/C=C/Cc1[nH]c2ccccc2c(=O)c1C`: the MIC against Cryptococcus neoformans was 3.13 µM (≈ 0.799 µg/mL); in assay [1], 3.13 µM (≈ 0.799 µg/mL); against Pseudomonas aeruginosa, > 100 µM; in the assay on Pseudomonas fluorescens, 25 µM (≈ 6.38 µg/mL); with Xanthomonas campestris, 100 µM (≈ 25.5 µg/mL); against Streptococcus agalactiae, 1.56 µM (≈ 0.398 µg/mL). For the same molecule, the MIC against Candida albicans was > 100 µM; in the assay on Bacillus subtilis it was 1.56 µM (≈ 0.398 µg/mL); with Escherichia coli it was 100 µM (≈ 25.5 µg/mL); with Fusarium oxysporum, 12.5 µM (≈ 3.19 µg/mL); in [3] it was 12.5 µM (≈ 3.19 µg/mL); in the assay with Aspergillus niger, > 100 µM. Moreover, the MIC in the assay with Fusarium solani was > 100 µM; with Staphylococcus aureus, 1.56 µM (≈ 0.398 µg/mL); with Mucorales, 6.25 µM (≈ 1.6 µg/mL). The result in assay [2] was Active.

Regarding `CCCCCC/C=C/Cc1[nH]c2ccccc2c(=O)c1C`, the MIC was 1.56 µM (≈ 0.442 µg/mL) against Cryptococcus neoformans; 1.56 µM (≈ 0.442 µg/mL) in assay [1]; > 100 µM against Pseudomonas aeruginosa; 50 µM (≈ 14.2 µg/mL) against Pseudomonas fluorescens; 100 µM (≈ 28.3 µg/mL) against Xanthomonas campestris; 1.56 µM (≈ 0.442 µg/mL) against Streptococcus agalactiae. Further, the MIC in the assay on Candida albicans is > 100 µM; against Bacillus subtilis it was 1.56 µM (≈ 0.442 µg/mL); in the assay on Escherichia coli it was 100 µM (≈ 28.3 µg/mL); in the assay with Fusarium oxysporum it was 12.5 µM (≈ 3.54 µg/mL); in [3] it was 12.5 µM (≈ 3.54 µg/mL); in the assay on Aspergillus niger, > 100 µM. Further, the MIC amounted to 6.25 µM (≈ 1.77 µg/mL) against Fusarium solani, 1.56 µM (≈ 0.442 µg/mL) in the assay on Staphylococcus aureus and 12.5 µM (≈ 3.54 µg/mL) with Mucorales.

Take `CCCCC/C=C/Cc1c(C)c(=O)c2ccccc2n1O`: the minimal inhibitory concentration (MIC) against Cryptococcus neoformans stood at 12.5 µM (≈ 3.57 µg/mL); in assay [1], 1.56 µM (≈ 0.445 µg/mL); against Pseudomonas aeruginosa it was 25 µM (≈ 7.13 µg/mL); in the assay on Pseudomonas fluorescens it was 25 µM (≈ 7.13 µg/mL); against Xanthomonas campestris it was 3.13 µM (≈ 0.893 µg/mL); in the assay with Streptococcus agalactiae it was 1.56 µM (≈ 0.445 µg/mL). In addition, the MIC is > 100 µM in the assay on Candida albicans; 1.56 µM (≈ 0.445 µg/mL) against Bacillus subtilis; 6.25 µM (≈ 1.78 µg/mL) in the assay on Escherichia coli; > 100 µM in the assay on Fusarium oxysporum; 1.56 µM (≈ 0.445 µg/mL) in [3]; > 100 µM in the assay with Aspergillus niger. For the same molecule, the MIC in the assay with Fusarium solani was > 100 µM; in the assay with Staphylococcus aureus it was 1.56 µM (≈ 0.445 µg/mL); against Mucorales it was > 100 µM.
